Experiments:
Assay type in all cases: functional, organism-based
Leishmania infantum [1] = assay: Antileishmanial activity against Leishmania infantum promastigotes overexpressing LiABCG6 assessed as cell viability after 72 hrs by MTT assay
Summary of the method: (§1)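 L. infantum promastigotes (strain MHOM/ES/1993/BCN-99) grown at 28°C in modified RPMI 1640 with 20% heat-inactivated fetal bovine serum. Drug sensitivity was measured by MTT-based assay. IC50 was taken as the drug concentration giving half-maximal inhibition of cellular growth rate.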

Leishmania infantum [2] = assay: Antileishmanial activity against GFP-tagged at COOH terminus Leishmania infantum promastigotes overexpressing LiABCG6 assessed as cell viability after 72 hrs by MTT assay; summary of the method: as §1
Leishmania infantum [3] = assay: Antileishmanial activity against GFP-tagged at NH2 terminus Leishmania infantum promastigotes overexpressing LiABCG6 assessed as cell viability after 72 hrs by MTT assay; summary of the method: as §1

Row | SMILES | IC50 (Leishmania infantum [1]) | IC50 (Leishmania infantum [2]) | IC50 (Leishmania infantum [3])
1 | CC[C@@]1(O)C(=O)OCc2c1cc1n(c2=O)Cc2cc3ccccc3nc2-1 [CAMPTOTHECIN] | 34.4 µM | – | –
2 | CCN(CC)CCCC(C)Nc1ccnc2cc(Cl)ccc12 (configuration not stated) [CHLOROQUINE] | 24.1 µM | – | –
3 | CCCCCCCCCCCCCCCCCCOCC(COP(=O)([O-])OCC[N+](C)(C)C)OC (configuration not stated) [EDELFOSINE] | 11.3 µM | 12.9 µM | 4.8 µM
4 | CC(=O)N1CCN(c2ccc(OCC3COC(Cn4ccnc4)(c4ccc(Cl)cc4Cl)O3)cc2)CC1 (configuration not stated) [KETOCONAZOLE] | 19.3 µM | – | –
5 | OC(c1cc(C(F)(F)F)nc2c(C(F)(F)F)cccc12)C1CCCCN1 (configuration not stated) [MEFLOQUINE] | 7 µM | – | –
6 | CCCCCCCCCCCCCCCCOP(=O)([O-])OCC[N+](C)(C)C [MILTEFOSINE] | 12.9 µM | 13.6 µM | 5.6 µM
7 | CCCCCCCCCCCCCCCCCCOP(=O)([O-])OC1CC[N+](C)(C)CC1 [PERIFOSINE] | 11 µM | 12.2 µM | 4.2 µM
8 | COc1cc(NC(C)CCCN)c2ncccc2c1 (configuration not stated) [PRIMAQUINE] | 54.9 µM | – | –
9 | CCN(CC)CCCCCCNc1cc(OC)cc2c(C)ccnc12 [SITAMAQUINE] | 14.3 µM | 15.2 µM | 7.8 µM

From ChEMBL document CHEMBL1275503, “Characterization of an ABCG-like transporter from the protozoan parasite Leishmania with a role in drug resistance and transbilayer lipid movement” (Antimicrob Agents Chemother, 2008)
